According to PubChem BioAssay:
Inconclusive results are not listed.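 The calls were made as follows, unless noted: active = growth inhibition above 25% in both replicates, a cutoff set 3 SD above the mean; inconclusive = above 25% in only one replicate; inactive = the rest.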

What was measured:
[1] = S. cerevisiae growth inhibition in permissive medium (OD615), pilot counter-assay for S. cerevisiae lifespan shortening project, permissive growth control (AID 705); conditions: OD615, 24 h, at 10 µM, active compounds read high
Summary of the method: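 System: engineered DeaD yeast; Medium: permissive raffinose/galactose medium; Compound dosing: 10 µM single dose, 0.25% DMSO; Incubation: 4 h cell pre-growth, 24 h exposure at 30 °C; Technique: OD at 615 nm; Evaluation: growth inhibition from lowered OD615 after 24 h.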

[2] = S. cerevisiae growth inhibition in restrictive medium, OD615, pilot screen, restrictive growth control, yeast lifespan reduction project (AID 706;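 active = growth inhibition above a set limit, 3 SD over mean compound inhibition, in both replicates, cut at about 43% in these data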;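 also: modified DeaD lifespan yeast strain shifted to restrictive glucose medium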); conditions: OD615, 48 h, at 10 µM, active compounds read high
Summary of the method: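 Material: modified S. cerevisiae; buffer or medium: CSMM-D glucose medium; doses: one concentration, 10 µM final, 0.25% DMSO; incubation: 48 h compound exposure at 30 °C; detection: optical density at 615 nm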

[3] = doxorubicin toxicity protection in MRP-1 cells – H69AR cells, CellTiter-Glo, duplicate, MRP-1 activator project, pilot screen (AID 807;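 active = viability increase at or above a cutoff of the median across tested compounds plus 3 SD, cut at about 8.5% in these data, passing the limit was not always enough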;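 also: compound pretreatment 18-22 h then 72 h combined with doxorubicin; 0% = doxorubicin alone and 100% = vehicle without doxorubicin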); conditions: H69AR viability with doxorubicin, CellTiter-Glo luminescence; at 10 µM; active compounds read high
[4] = viability of HCT116 without oncogenic beta-catenin – human colon tumor cells, pilot screen (AID 823;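 active = cell viability at or below a set limit in both duplicate runs, the limit being the all-compound median minus 4 SD, cut at about 23% in these data, passing the limit was not always enough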;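 also: 0% = wells killed by 20 µM Hyamine and 100% = untreated DMSO cell wells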); conditions: HCT116 beta-catenin knockout viability, CellTiter-Glo, 60 h; at 10 µM; active compounds read low
[5] = viability of PTEN-null HCT116 cells – cell-based, HCT116 clonal line, CellTiter-Glo, pilot screen (AID 824;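 active = viability at or below 27.92% in each of two runs, the all-compound median minus 4 SD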;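 also: 0% = 20 µM Hyamine control and 100% = vehicle cell control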); conditions: HCT116 PTEN-deleted viability, 60 h, at 10 µM, active compounds read low
[6] = RAM pathway blockade in budding yeast – dse1pr::URA3 reporter, 5-FOA selection, pilot screen (AID 869;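 active = inhibition over a set limit, the all-compound mean plus 3 SD, in both replicate runs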;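 also: 0% = DMSO wells with no growth and 100% = 10 µM 1-NA-PP1 with full growth; RAM network block rescues cells from 5-FOA so hits raise OD615 growth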); conditions: S. cerevisiae dse1pr::URA3 5-FOA growth, OD615, 2 d; at 10 µM; active compounds read high; strain carries analog-sensitive mutant Cbk1 kinase
[7] = RAM signaling pathway blockade in yeast – S. cerevisiae, Pdr1DBD-CYC8 efflux-inhibited sensitized strain, primary screen (AID 1298;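 active = RAM network inhibition above 8.4% in each of two replicates, 3 SD over the compound average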;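 also: 0% = DMSO untreated cells without growth and 100% = 10 µM 1-NA-PP1 full growth; higher means more yeast growth rescued from 5-FOA killing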); conditions: S. cerevisiae cbk1-as DSE1-URA3 strain, 5-FOA growth OD615, 2 d; at 50 µM; active compounds read high

COc1ccccc1-c1cc(N)n(S(=O)(=O)c2ccc(F)c(C)c2)n1
inactive: growth inhibition [1] -9.16% | growth inhibition [2] -5.82% | viability increase [3] -3.08% | viability [4] 55% | viability [5] 64% | inhibition [6] 4.39% | RAM network inhibition [7] 3.97%

NC(=O)C1CCN(C(=O)C2CCN(S(=O)(=O)c3ccccc3)CC2)CC1
inactive: growth inhibition [1] -2.18% | growth inhibition [2] 12.3% | viability increase [3] -1.4% | viability [4] 102% | viability [5] 105% | inhibition [6] 1.06% | RAM network inhibition [7] 0.84%

CCN(CC)CCCN1C(=O)C(O)=C(C(C)=O)C1c1ccc(OC)cc1OC (stereo not drawn)
inactive: growth inhibition [1] -0.68% | growth inhibition [2] -3.67% | viability increase [3] -2.64% | viability [4] 98.5% | viability [5] 92.4% | inhibition [6] 1.03% | RAM network inhibition [7] 1.44%

CCc1ccc(C2CC(=O)N3CN(c4ccccc4)CSC3=C2C#N)cc1 (stereo not drawn)
inactive: growth inhibition [1] 3.98% | growth inhibition [2] 21.7% | viability increase [3] -3.73% | viability [4] 101% | viability [5] 90.6% | inhibition [6] 1.68% | RAM network inhibition [7] -0.78%

CC(=O)Nc1ccc(NC(=O)c2oc3cc(C)c(C)cc3c2C)cc1
inactive: growth inhibition [1] -7.1% | growth inhibition [2] -17% | viability increase [3] -0.82% | viability [4] 104% | viability [5] 96.4% | inhibition [6] 2.38% | RAM network inhibition [7] 5.95%

Cc1ccc(C(=O)NCc2ccco2)cc1S(=O)(=O)N1CCCCC1
inactive: growth inhibition [1] -11.6% | growth inhibition [2] -5.65% | viability increase [3] -5.21% | viability [4] 82.9% | viability [5] 85.5% | inhibition [6] 3% | RAM network inhibition [7] 6.81%

CC(C)C(NC(=O)C12CC3CC(CC(C3)C1)C2)C(=O)NC1=NCCS1 (stereo not drawn)
inactive: growth inhibition [1] -6.21% | growth inhibition [2] 7.3% | viability increase [3] -3.97% | viability [4] 88% | viability [5] 89.2% | inhibition [6] 2.41% | RAM network inhibition [7] 4.34%

O=C(CSc1nc(-c2ccccc2)c(-c2ccccc2)o1)N1CCOCC1
inactive: growth inhibition [1] -8.68% | growth inhibition [2] -15.5% | viability increase [3] -3.26% | viability [4] 90.2% | viability [5] 89.6% | inhibition [6] 2.38% | RAM network inhibition [7] 4.54%

CCOC(=O)N1CCN(C(=O)CS(=O)Cc2nc(-c3cccc(C)c3)oc2C)CC1 (stereo not drawn)
inactive: growth inhibition [1] -10.5% | growth inhibition [2] -16.8% | viability increase [3] -1.34% | viability [4] 104% | viability [5] 100% | inhibition [6] 1.69% | RAM network inhibition [7] 1.11%

Cc1ccc2c(CC(=O)O)coc2c1
inactive: growth inhibition [1] -5.59% | growth inhibition [2] 27.6% | viability increase [3] -0.46% | viability [4] 89.3% | viability [5] 97.5% | inhibition [6] -0.825% | RAM network inhibition [7] -1.05%

CC(C)N1C(=O)CCC1C(=O)N1CCC(Cc2ccccc2)CC1 (stereo not drawn)
inactive: growth inhibition [1] -8.06% | growth inhibition [2] 0.645% | viability increase [3] 1.19% | viability [4] 102% | viability [5] 95.3% | inhibition [6] 1.92% | RAM network inhibition [7] 2.34%

Cc1nnc(Sc2nc3c(c(=O)[nH]c(=O)n3C)n2CCc2ccccc2)s1
inactive: growth inhibition [1] -17.6% | growth inhibition [2] -13.6% | viability increase [3] -0.89% | viability [4] 102% | viability [5] 100% | inhibition [6] 0.16% | RAM network inhibition [7] 8.3%

Cc1ccc(-n2ncc3c(=O)[nH]c(SCC(=O)N4CCCCC4)nc32)cc1
inactive: growth inhibition [1] -4.04% | growth inhibition [2] 2.2% | viability increase [3] -4.87% | viability [4] 94.6% | viability [5] 92.1% | inhibition [6] 1.27% | RAM network inhibition [7] 0.05%

CCOC(=O)c1c(CN2CCCCC2)n(C)c2ccc(OC)c(S(=O)(=O)c3ccccc3)c12
inactive: growth inhibition [1] -6.81% | growth inhibition [2] -19.7% | viability increase [3] -3.9% | viability [4] 96.3% | viability [5] 92.4% | inhibition [6] 0.105% | RAM network inhibition [7] 3.27%

COc1ccc(S(=O)(=O)Cc2ccc(C(=O)N3CCCC3)o2)cc1
inactive: growth inhibition [1] 5.75% | growth inhibition [2] -2.15% | viability increase [3] -1.61% | viability [4] 96.7% | viability [5] 91% | inhibition [6] 1.11% | RAM network inhibition [7] 4.21%

C=CCNC(=O)C1CC(=O)N(c2ccc(C)cc2)C1 (stereo not drawn)
inactive: growth inhibition [1] -10.6% | growth inhibition [2] -4.72% | viability increase [3] -3.08% | viability [4] 93.9% | viability [5] 86.1% | inhibition [6] 0.995% | RAM network inhibition [7] 4.77%

CCCCOC(=O)c1ccc(NS(=O)(=O)c2cc(-c3nnnn3CC)ccc2OC)cc1
inactive: growth inhibition [1] 3.03% | growth inhibition [2] 2.27% | viability increase [3] -2.06% | viability [4] 91.5% | viability [5] 98% | inhibition [6] 0.93% | RAM network inhibition [7] 4.7%

Cn1c(=O)c2c(nc(NCc3ccccc3)n2C)n(C)c1=O
inactive: growth inhibition [1] -4.99% | growth inhibition [2] -2.69% | viability increase [3] -1.73% | viability [4] 99.6% | viability [5] 95.4% | inhibition [6] 0.45% | RAM network inhibition [7] 1.42%

C=CCn1c(SCCCc2ccccc2)nc2c1c(=O)[nH]c(=O)n2C
inactive: growth inhibition [1] 5.96% | growth inhibition [2] 6.29% | viability increase [3] -5.7% | viability [4] 67.8% | viability [5] 65.2% | inhibition [6] 0.525% | RAM network inhibition [7] 4.94%

CCC(=O)Nc1cccc(NC(=O)c2cc3ccccc3o2)c1
inactive: growth inhibition [1] -10.9% | growth inhibition [2] -9.17% | viability increase [3] -1.82% | viability [4] 93.8% | viability [5] 90.2% | inhibition [6] 1.2% | RAM network inhibition [7] 5.21%

O=C(O)c1ccc(CSc2nnc(-c3ccco3)o2)cc1
inactive: growth inhibition [1] 7.71% | growth inhibition [2] 9.04% | viability increase [3] 0.19% | viability [4] 108% | viability [5] 96.6% | inhibition [6] 0.595% | RAM network inhibition [7] 3.22%

Cc1ccc(-n2c(SCC(N)=O)nc3c([nH]c4ccccc43)c2=O)cc1
inactive: growth inhibition [1] -15.5% | growth inhibition [2] -5.78% | viability increase [3] -2.14% | viability [4] 91.3% | viability [5] 87.5% | inhibition [6] 0.24% | RAM network inhibition [7] -0.05%

Cc1ccc(-c2nc(C3CCCN(S(=O)(=O)c4ccc(C)cc4)C3)no2)cc1 (stereo not drawn)
inactive: growth inhibition [1] -10.8% | growth inhibition [2] 9.18% | viability increase [3] 5.21% | viability [4] 85.2% | viability [5] 84.3% | inhibition [6] 1.08% | RAM network inhibition [7] -1.57%

Cc1ccc(S(=O)(=O)CC(C)N2CCOCC2)c(S(=O)(=O)CC(C)N2CCOCC2)c1 (stereo not drawn)
inactive: growth inhibition [1] -6.09% | growth inhibition [2] -0.82% | viability increase [3] 1.48% | viability [4] 97% | viability [5] 94.4% | inhibition [6] 0.7% | RAM network inhibition [7] 1.89%
